The source made the active and inactive calls. No cut-off for these calls is given here.
Experiments:
[1] = test system: Escherichia coli; test: Inhibition of biofilm formation in Escherichia coli ATCC 9637 at 0.05 mM incubated for 24 hrs by crystal violet method relative to control; assay type: functional; conditions: ATCC 9637, 24 h
Summary of the method: (§1)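 Crystal violet assay in LB: log-phase bacteria at final 1×10^5 cfu/mL with sulfonamide at final 0.05 mM, 24 h at 37 °C. Biomass read at OD620, then wells washed, biofilm heat-fixed 65 °C 15 min, stained 0.1% crystal violet 15 min, dye eluted in 30% acetic acid, OD550 read. Neat DMSO control taken as 100%. Duplicates, at least two independent experiments; one-way ANOVA.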

[2] = test system: Escherichia coli; test: Antimicrobial activity against Escherichia coli ATCC 9637 assessed as microbial growth inhibition at 50 uM incubated for 20 hrs by broth microdilution method; assay type: functional, organism-based
Summary of the method: (§2)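 Overnight cultures in cation-adjusted Mueller-Hinton broth, subcultured 1:100; log-phase cells at final 1×10^5 cfu/mL exposed to sulfonamide at final 0.05 mM (from 10 mM DMSO stock) for 20 h at 37 °C. OD550 read after shaking. Growth expressed as percent of 0.5% DMSO control wells. Screened at least twice.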

[3] = test system: Burkholderia cepacia; test: Potentiation of colistin-induced antibacterial activity against Burkholderia cepacia R6193 assessed as colistin MIC at 50 uM incubated for 20 hrs by susceptibility testing (Rvb > 256 ug/ml); assay type: functional
Summary of the method: (§3)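 Colistin MIC by broth microdilution in cation-adjusted Mueller-Hinton broth, log-phase cells at final 5×10^5 cfu/mL. Two-fold colistin dilutions in duplicate with sulfonamide at final 0.05 mM (from 10 mM DMSO stock); 20 h at 37 °C. OD550 read. MIC taken as the lowest colistin level reducing growth ≥80% versus growth control. At least two replicates.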

[4] = test system: Acinetobacter baumannii; test: Antimicrobial activity against Acinetobacter baumannii ATCC 15308 assessed as microbial growth inhibition at 50 uM incubated for 20 hrs by broth microdilution method; assay type: functional, organism-based; summary of the method: as §2
[5] = test system: Acinetobacter baumannii; test: Potentiation of colistin-induced antibacterial activity against Acinetobacter baumannii ATCC 15308 assessed as colistin MIC at 50 uM incubated for 20 hrs by susceptibility testing (reference value: 0.25 to 0.5 ug/ml); assay type: functional; summary of the method: as §3
[6] = test system: Stenotrophomonas maltophilia; test: Potentiation of colistin-induced antibacterial activity against Stenotrophomonas maltophilia K279a assessed as colistin MIC at 50 uM incubated for 20 hrs by susceptibility testing (reference value: 2 to 8 ug/ml); assay type: functional; summary of the method: as §3
[7] = test system: Burkholderia cenocepacia; test: Potentiation of colistin-induced antibacterial activity against Burkholderia cenocepacia 289 assessed as colistin MIC at 50 uM incubated for 20 hrs by susceptibility testing (Rvb > 256 ug/ml); assay type: functional; summary of the method: as §3
[8] = test system: Stenotrophomonas maltophilia; test: Inhibition of biofilm formation in Stenotrophomonas maltophilia K279a clinical isolate of rpf-1 subpopulation at 0.05 mM incubated for 24 hrs by crystal violet method; assay type: functional, organism-based; summary of the method: as §1
[9] = test system: Burkholderia multivorans; test: Potentiation of colistin-induced antibacterial activity against Burkholderia multivorans B10 assessed as colistin MIC at 50 uM incubated for 20 hrs by susceptibility testing (Rvb > 128 ug/ml); assay type: functional; summary of the method: as §3
[10] = test system: Pseudomonas aeruginosa; test: Potentiation of colistin-induced antibacterial activity against Pseudomonas aeruginosa assessed as colistin MIC at 50 uM incubated for 20 hrs by susceptibility testing (reference value: 1 to 2 ug/ml); assay type: functional; summary of the method: as §3
[11] = test system: Pseudomonas aeruginosa; test: Antimicrobial activity against Pseudomonas aeruginosa PAO1 assessed as microbial growth inhibition at 50 uM incubated for 20 hrs by broth microdilution method; assay type: functional, organism-based; summary of the method: as §2
[12] = test system: Escherichia coli; test: Potentiation of colistin-induced antibacterial activity against Escherichia coli ATCC 9637 assessed as colistin MIC at 50 uM incubated for 20 hrs by susceptibility testing (reference value: 0.125 to 0.25 ug/ml); assay type: functional; summary of the method: as §3
[13] = test system: Burkholderia multivorans; test: Inhibition of biofilm formation in Burkholderia multivorans B10 at 0.05 mM incubated for 24 hrs by crystal violet method relative to control; assay type: functional; conditions: B10, 24 h; summary of the method: as §1
[14] = test system: Pseudomonas aeruginosa; test: Inhibition of biofilm formation in Pseudomonas aeruginosa PAO1 at 0.05 mM incubated for 24 hrs by crystal violet method; assay type: functional, organism-based; summary of the method: as §1
[15] = Toxicity in Galleria mellonella larva assessed as larval survival at 50 uM
[16] = test system: Acinetobacter baumannii; test: Inhibition of biofilm formation in Acinetobacter baumannii ATCC 15308 at 0.05 mM incubated for 24 hrs by crystal violet method relative to control; assay type: functional; conditions: ATCC 15308, 24 h; summary of the method: as §1
[17] = test system: Burkholderia cepacia; test: Inhibition of biofilm formation in Burkholderia cepacia R6193 clinical isolate at 0.05 mM incubated for 24 hrs by crystal violet method; assay type: functional, organism-based; summary of the method: as §1
[18] = test system: Stenotrophomonas maltophilia; test: Antimicrobial activity against Stenotrophomonas maltophilia K279a assessed as microbial growth inhibition at 50 uM incubated for 20 hrs by broth microdilution method; assay type: functional, organism-based; summary of the method: as §2

Row | Structure (SMILES) | inhibition at 50 µM [1] [%] | growth inhibition (GI) [2] | MIC [3] [µg/mL] | growth inhibition (GI) [4] | MIC [5] [µg/mL] | MIC [6] [µg/mL] | MIC [7] [µg/mL] | inhibition [8] | MIC [9] [µg/mL] | MIC [10] [µg/mL] | growth inhibition (GI) [11] | MIC [12] [µg/mL] | inhibition at 50 µM [13] [%] | inhibition [14] | Activity [15] | inhibition at 50 µM [16] [%] | inhibition [17] | growth inhibition (GI) [18]
1 | CCCCCCCCCc1ccccc1C(=O)NS(=O)(=O)c1ccc(Cl)cc1 | 59 | inactive | > 256 | inactive | 1 | 2 | > 256 | inactive | > 128 | 4 | inactive | 1 | 47 | inactive |  |  |  | 
2 | CCCCCCCCCc1ccccc1C(=O)NS(C)(=O)=O |  | inactive | > 256 | inactive | 0.125 | 0.5 | > 256 | inactive | > 128 | 1 | inactive | 0.125 |  | inactive | Non-Toxic |  |  | 
3 | CCCCCCCCCc1ccccc1C(=O)NS(=O)(=O)CCC(F)(F)F |  | inactive | > 256 | inactive | 0.25 | 0.5 | > 256 | inactive | > 128 | 1 | inactive | 0.25 |  | inactive |  |  |  | 
4 | CCCCCCCCCc1ccccc1C(=O)NS(=O)(=O)c1ccccc1Br | 43 | inactive | > 256 | inactive | 0.5 | 0.5 | > 256 | inactive | > 128 | 1 | inactive | 0.5 | 38 | inactive |  | 30 |  | 
5 | CCCCCCCCCc1ccccc1C(=O)NS(=O)(=O)c1ccc(C(C)(C)C)cc1 |  | inactive | > 256 | inactive | 0.5 | 4 | > 256 | inactive | > 128 | 1 | inactive | 0.5 | > 35 | inactive |  |  |  | 
6 | CCCCCCCCCc1ccccc1C(=O)NS(=O)(=O)c1ccc(OC)cc1 |  | inactive | > 256 | inactive | 0.25 | 1 | > 256 | inactive | > 128 | 1 | inactive | 0.25 |  | inactive |  | 41 |  | 
7 | CCCCCCCCCc1ccccc1C(=O)NS(=O)(=O)c1ccc(Br)cc1 | > 59 | inactive | > 256 | inactive | 2 | 2 | > 256 | inactive | > 128 | 8 | inactive | > 1 | 31 | inactive |  | 8 | inactive | 
8 | CCCCCCCCCc1ccccc1C(=O)NS(=O)(=O)C1CC1 |  | inactive | > 256 | inactive | 0.125 | 1 | > 256 | inactive | > 128 | 1 | inactive | 0.125 |  | inactive |  |  |  | 
9 | CCCCCCCCCc1ccccc1C(=O)NS(=O)(=O)c1ccccc1F |  | inactive | > 256 | inactive | 0.25 | 1 | > 256 | inactive | > 128 | 1 | inactive | 0.25 |  | inactive |  | 27 |  | 
10 | CCCCCCCCCc1ccccc1C(=O)NS(=O)(=O)c1cccc(Br)c1 | 63 | inactive | > 256 | inactive | 1 | 4 | > 256 | inactive | > 128 | 4 | inactive | > 1 | 41 | inactive | Non-Toxic | 1.5 | inactive | Active
11 | CCCCCCCCCc1ccccc1C(=O)NS(=O)(=O)c1ccc([N+](=O)[O-])cc1 |  | inactive | > 256 | inactive | 0.5 | 1 | > 256 | inactive | > 128 | 2 | inactive | 0.5 |  | inactive |  | 50 |  | 
12 | CCCCCCCCCc1ccccc1C(=O)NS(=O)(=O)c1ccc(F)cc1 | 22 | inactive | > 256 | inactive | 0.25 | 0.5 | > 256 | inactive | > 128 | 1 | inactive | 0.5 | 27 | inactive |  | 25 |  | 
13 | CCCCCCCCC/C=C\C(=O)O |  | inactive | > 256 | inactive | 0.125 | 0.5 | > 256 | inactive | > 128 | 1 | inactive | 0.063 |  | inactive |  | 38 |  | 
14 | CCCCCCCCCc1ccccc1C(=O)NS(=O)(=O)c1ccccc1 |  | inactive | > 256 | inactive | 0.25 | 0.5 | > 256 | inactive | > 128 | 1 | inactive | 0.25 |  | inactive |  |  |  | 
15 | CCCCCCCCCc1ccccc1C(=O)NS(=O)(=O)c1cccc(F)c1 |  | inactive | > 256 | inactive | 0.25 | 0.5 | > 256 | inactive | > 128 | 1 | inactive | 0.25 |  | inactive |  | 27 |  | 

Reference: ChEMBL document CHEMBL5335788, “Synthesis and evaluation of aromatic BDSF bioisosteres on biofilm formation and colistin sensitivity in pathogenic bacteria” (Eur J Med Chem, 2023)
